Results taken from ChEMBL document CHEMBL2412994, “Solid phase synthesis of Smac/DIABLO-derived peptides using a 'Safety-Catch' resin: identification of potent XIAP BIR3 antagonists” (Bioorg Med Chem, 2013).
Activity calls are given as the source filed them. No cut-off for these calls is given here. Square brackets hold non-standard residues; d marks the D form. Peptide text beside a SMILES is read from it. Phg = N[C@H](C(=O)O)c1ccccc1; NMeA = CN[C@@H](C)C(=O)O

Experiments:
MDA-MB-231 = assay: Cytotoxicity against human MDA-MB-231 cells assessed as cell viability after by MTT assay; assay type: functional
How it was run: (§1)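 MTT viability assay. MDA-MB-231 cells were seeded at 1 × 10⁴ cells/well and MCF-7 cells at 2 × 10⁴ cells/well, then held 24 h at 37 °C in 5% CO₂. Medium was replaced with treatments; vehicle controls received matched DMSO. After 72 h, MTT (10 mg/ml stock) was added for 2 h in the dark. Formazan was dissolved in DMSO and read at 550 nm. Viability relative to untreated control at 100 µM.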

MCF7 = assay: Cytotoxicity against human MCF7 cells assessed as cell viability after by MTT assay; assay type: functional; how it was run: as §1
[1] = biological target: E3 ubiquitin-protein ligase XIAP (Homo sapiens, UniProt P98170); assay: Binding affinity to XIAP BIR3-domain (unknown origin)
Sequence of E3 ubiquitin-protein ligase XIAP (P98170 whole entry): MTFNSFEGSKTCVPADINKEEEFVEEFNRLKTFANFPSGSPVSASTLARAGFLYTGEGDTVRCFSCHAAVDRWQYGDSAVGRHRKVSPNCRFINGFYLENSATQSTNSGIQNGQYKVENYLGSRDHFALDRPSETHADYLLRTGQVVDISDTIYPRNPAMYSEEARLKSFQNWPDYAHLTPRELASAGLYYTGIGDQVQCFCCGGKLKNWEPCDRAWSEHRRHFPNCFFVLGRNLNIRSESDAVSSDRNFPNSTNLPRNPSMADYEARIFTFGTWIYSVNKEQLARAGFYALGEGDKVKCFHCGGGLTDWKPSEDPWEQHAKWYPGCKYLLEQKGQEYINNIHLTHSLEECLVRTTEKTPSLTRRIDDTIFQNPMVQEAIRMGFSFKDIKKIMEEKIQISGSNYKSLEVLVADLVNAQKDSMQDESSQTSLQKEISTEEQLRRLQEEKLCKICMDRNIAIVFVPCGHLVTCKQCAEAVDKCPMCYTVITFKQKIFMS

Row | Kd [1] | Molecule | Activity (MDA-MB-231) | Activity (MCF7)
1 | – | CN[C@@H](C)C(=O)N[C@H](C(=O)N1C[C@H](c2ccccc2)C[C@H]1C(=O)N[C@@H]1CCCc2ccccc21)C(C)(C)C | 54.6% | 79.4%
2 | – | CN[C@@H](C)C(=O)N[C@H](C(=O)N1C[C@H](Oc2ccccc2)C[C@H]1C(=O)NC(c1ccccc1)c1ccccc1)C(C)(C)C | 50.3% | 58.6%
3 | – | CN[C@@H](C)C(=O)N[C@H](C(=O)N1C[C@H](c2ccccc2)C[C@H]1C(=O)NC(c1ccccc1)c1ccccc1)C(C)(C)C | 50.1% | 62.3%
4 | – | CN[C@@H](C)C(=O)N[C@H](C(=O)N1C[C@H](Oc2ccccc2)C[C@H]1C(=O)N[C@@H]1CCCc2ccccc21)C(C)(C)C | 58.1% | 70.8%
5 | 30 nM | CC(C)[C@H](NC(=O)[C@H](C)N)C(=O)N1CCC[C@H]1C(=O)N[C@H](C(=O)N[C@@H](Cc1ccc(O)cc1)C(N)=O)c1ccccc1 (H-AVP[Phg]Y-NH2) | inactive | inactive
6 | 60 nM | H-AVPFY-NH2 | inactive | inactive
7 | 40 nM | CN[C@@H](C)C(=O)N[C@H](C(=O)N1CCC[C@H]1C(=O)N[C@@H](Cc1ccccc1)C(=O)N[C@@H](Cc1ccc(O)cc1)C(N)=O)C(C)C (H-[NMeA]VPFY-NH2) | inactive | inactive
